For orientation: tissue uptake means the percentage of the injected dose found per gram of tissue.

Data on two compounds can be found in article PMC3563241 (Nuclear medicine and biology, 2012).

Series [1] has as its target integrin α4β1 (VLA-4) (Mus musculus, UniProt P09055+Q00651). Put plainly: Saturation binding assay in B16F10 melanoma cells. The following applies: 4 °C, 2 h, 0.1–80 nM. In a few lines: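 Binding medium was HBSS with 0.1% BSA and 1 mM Mn²⁺. Nonspecific binding was measured with 12 μg unlabelled ligand. After 2 h on ice, cells were rinsed, lysed in 0.5% SDS and gamma-counted. Counts were normalised to BCA protein, n=3 per point.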

Series [2] has as its system B16F10 tumor-bearing mice. The conditions noted are these: 2 h post-injection, 5 μCi (12.5 ng); previously published data; cited from earlier work.
For series [3], the system named is B16F10 tumor-bearing mice. Put plainly: Small animal PET/CT imaging of B16F10 tumor-bearing mice. Format: in vivo, C57BL/6 mice. The following applies: 2 h post-injection. A digest of the protocol:
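Mice bearing B16F10 tumours received the ⁶⁴Cu-labelled conjugate by tail vein, 100 μCi (667 ng); half of the doses were premixed with 100 μg unlabelled ligand. PET/CT was done at 2 and 24 h under 1–2% isoflurane, with 15 or 30 min static scans and MAP reconstruction. CT-guided ROIs gave maximum SUV (nCi/mL × weight/injected dose), and tumour:background ratios were taken from MIP images (n = 2).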

The test system of series [4] is B16F10 tumor-bearing mice. The experiment in a line: Biodistribution studies in B16F10 tumor-bearing mice. The following applies: 2 h, co-administered with excess cold LLP2A (50 μg). Format: in vivo, C57BL/6 mice. A digest of the protocol:
(§1)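 Subcutaneous B16F10 tumours (1 × 10⁷ cells in PBS:Matrigel 1:1) grown 14–21 d in 7-wk-old C57BL/6 mice. Mice (n = 5/group) were given the ⁶⁴Cu-labelled conjugate i.v., 14 μCi (14 ng; 1000 μCi/μg); the blocking group's dose was premixed with 50 μg unlabelled ligand. Animals were killed at 2 h, and tissues and tumour were weighed and gamma-counted. %ID/g was decay-corrected against an injected-dose standard; mean±SD.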

Assay in series [5]: as above
Format: in vivo, C57BL/6 mice. The conditions noted are these: C57BL/6, mouse, iv, total radioactivity; for tissue uptake at 2 h: 14 μCi (14 ng); for tissue to tissue ratio at 2 h: 14 ng. In a few lines: as §1

Several values for one entry are separate records, joined by “and”; a condition that tells them apart may be missing. Equal values may be shown once.

Sequence of integrin α4β1 (VLA-4) (Q00651 41-1039): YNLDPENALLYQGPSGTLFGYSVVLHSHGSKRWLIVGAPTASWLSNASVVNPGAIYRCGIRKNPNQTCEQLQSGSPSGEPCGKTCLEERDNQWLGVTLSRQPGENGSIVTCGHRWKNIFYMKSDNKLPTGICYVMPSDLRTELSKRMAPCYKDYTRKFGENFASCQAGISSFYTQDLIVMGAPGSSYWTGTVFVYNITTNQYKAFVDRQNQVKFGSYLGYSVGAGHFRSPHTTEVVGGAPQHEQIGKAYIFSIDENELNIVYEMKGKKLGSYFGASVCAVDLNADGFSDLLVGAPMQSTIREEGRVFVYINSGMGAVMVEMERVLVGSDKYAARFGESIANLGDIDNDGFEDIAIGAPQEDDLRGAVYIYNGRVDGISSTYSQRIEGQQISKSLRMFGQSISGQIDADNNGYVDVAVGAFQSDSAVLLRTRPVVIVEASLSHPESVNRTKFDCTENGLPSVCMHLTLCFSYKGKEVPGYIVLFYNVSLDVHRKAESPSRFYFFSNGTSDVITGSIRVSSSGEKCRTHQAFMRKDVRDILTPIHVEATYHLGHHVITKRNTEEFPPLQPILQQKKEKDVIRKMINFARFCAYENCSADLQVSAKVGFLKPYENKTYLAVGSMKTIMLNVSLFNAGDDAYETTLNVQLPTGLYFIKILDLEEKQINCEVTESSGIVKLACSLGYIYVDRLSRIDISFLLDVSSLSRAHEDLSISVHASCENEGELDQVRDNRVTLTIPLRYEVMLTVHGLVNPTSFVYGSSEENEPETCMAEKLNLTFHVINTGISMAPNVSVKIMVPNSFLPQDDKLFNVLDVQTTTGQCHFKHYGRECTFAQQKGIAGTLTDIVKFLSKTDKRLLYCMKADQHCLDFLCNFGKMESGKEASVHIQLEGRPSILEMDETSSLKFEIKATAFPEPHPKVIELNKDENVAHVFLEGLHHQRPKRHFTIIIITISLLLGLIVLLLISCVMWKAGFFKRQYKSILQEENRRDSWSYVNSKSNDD
Sequence of integrin α4β1 (VLA-4) (P09055 21-798): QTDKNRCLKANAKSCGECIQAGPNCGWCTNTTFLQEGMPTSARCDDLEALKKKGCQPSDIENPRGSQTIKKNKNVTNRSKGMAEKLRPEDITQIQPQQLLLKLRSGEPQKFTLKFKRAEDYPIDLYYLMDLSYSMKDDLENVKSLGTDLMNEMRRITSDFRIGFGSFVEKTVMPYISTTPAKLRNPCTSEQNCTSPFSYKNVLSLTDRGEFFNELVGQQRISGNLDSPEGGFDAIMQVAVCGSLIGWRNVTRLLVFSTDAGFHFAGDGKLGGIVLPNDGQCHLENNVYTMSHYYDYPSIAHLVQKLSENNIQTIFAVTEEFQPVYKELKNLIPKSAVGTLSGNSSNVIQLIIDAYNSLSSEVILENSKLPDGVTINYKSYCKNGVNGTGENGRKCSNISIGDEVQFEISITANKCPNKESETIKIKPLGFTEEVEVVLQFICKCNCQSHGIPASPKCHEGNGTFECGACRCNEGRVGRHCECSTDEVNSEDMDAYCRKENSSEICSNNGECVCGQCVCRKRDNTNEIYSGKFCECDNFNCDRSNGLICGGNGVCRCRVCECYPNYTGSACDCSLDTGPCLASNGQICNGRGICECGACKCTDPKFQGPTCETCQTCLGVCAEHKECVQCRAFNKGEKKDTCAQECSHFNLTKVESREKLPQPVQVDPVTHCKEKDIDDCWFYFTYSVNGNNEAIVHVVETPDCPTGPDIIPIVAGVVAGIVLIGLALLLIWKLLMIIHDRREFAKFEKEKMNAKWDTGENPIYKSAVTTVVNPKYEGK

As to `Cc1ccccc1NC(=O)Nc1ccc(CC(=O)N[C@@H](CCCCNC(=O)/C=C/c2cccnc2)C(=O)N[C@@H](CCCC(=O)O)C(=O)NC2(C(=O)NCCOCCOCCNC(=O)CCC(=O)NCCOCCOCCNC(=O)CCC(=O)N[C@@H](CCCCNC(=O)CN3CCCN4CCN(CCCN(CC(=O)O)CC4)CC3)C(N)=O)CCCCC2)cc1` [^64Cu-CB-TE2A-LLP2A, metal not drawn, reference compound], the “receptor concentration (Bmax)” value in series [1] was 304 fmol/mg and 304 ± 18 fmol/mg. Besides, in series [2], the “Tumor to blood ratio” value was 4.2 ± 1.4 and the “Tumor to muscle ratio” value is on record as 5.5 ± 0.9.

In the case of `Cc1ccccc1NC(=O)Nc1ccc(CC(=O)N[C@@H](CCCCNC(=O)/C=C/c2cccnc2)C(=O)N[C@@H](CCCC(=O)O)C(=O)NC2(C(=O)NCCOCCOCCNC(=O)CCC(=O)NCCOCCOCCNC(=O)CCC(=O)N[C@@H](CCCCNC(=O)CN3CCCN4CCN(CCCN(CP(=O)(O)O)CC4)CC3)C(N)=O)CCCCC2)cc1` [^64Cu-CB-TE1A1P-LLP2A, metal not drawn], the “Fold higher tumor to background ratio than ^64Cu-CB-TE2A-LLP2A” value in series [3] is “more than 2 fold”. Further, the “receptor concentration (Bmax)” value in series [1] was 471 fmol/mg and 471 ± 14 fmol/mg. Moreover, the “Radiotracer uptake in tumor, spleen and bone in the presence of blocking agent” value in series [4] was “significantly reduced”. Also, the tissue uptake at 2 h was 6.2 ± 1.7 %ID/g in series [5] (bone); 3.2 ± 0.4 %ID/g in series [5] (kidney); 2.3 ± 0.3 %ID/g in series [5] (liver); 32.6 ± 19 %ID/g in series [5] (marrow); 17.9 ± 2.3 %ID/g in series [5] (spleen); 11.4 ± 2.3 %ID/g in series [5] (tumor). Also, the tissue to tissue ratio at 2 h was 19.5 ± 3 in series [5] (tumor / blood) and 13 ± 1.4 in series [5] (tumor / muscle).
